ChEMBL document CHEMBL4813947, “New dual ATP-competitive inhibitors of bacterial DNA gyrase and topoisomerase IV active against ESKAPE pathogens” (Eur J Med Chem, 2021)
≈ marks a conversion by molar mass, not a printed value.

Key:
[1] = Inhibition of Escherichia coli topoisomerase assessed as reduction in relaxation of supercoiled pNO1 DNA measured after 30 mins by fluorescence assay
Outline: (§1)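 Enzyme run per an earlier-reported procedure; IC50 fitted from seven inhibitor concentrations, mean of three independent measurements.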

[2] = Inhibition of Staphylococcus aureus topoisomerase assessed as reduction in relaxation of supercoiled pNO1 DNA measured after 30 mins by fluorescence assay; outline: as §1
DNA gyrase [3] = target: DNA gyrase (Escherichia coli, UniProt P0AES4+P0AES6); test: Inhibition of Escherichia coli DNA gyrase assessed as reduction in supercoiling of relaxed pNO1 DNA measured after 30 mins by fluorescence assay
DNA gyrase [4] = target: DNA gyrase (Staphylococcus aureus, UniProt P0A0K8+P20831); test: Inhibition of Staphylococcus aureus DNA gyrase assessed reduction in supercoiling of relaxed pNO1 DNA measured after 30 mins by fluorescence assay
Staphylococcus aureus [5] = test: Antibacterial activity against Staphylococcus aureus ATCC 29213 assessed as inhibition of bacterial growth by CLSI protocol based broth microdilution assay; assay type: functional
Staphylococcus aureus [6] = test: Antibacterial activity against methicillin-resistant Staphylococcus aureus ATCC 43300 assessed as inhibition of bacterial growth by CLSI protocol based broth microdilution assay; assay type: functional
Outline: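 Minimum inhibitory concentration by standard serial broth microdilution following CLSI guidelines. Medium was MHBII broth (22 g/L powder: beef extract, casein acid hydrolysate, starch), with MHBII agar (14 g agar per L broth). Where noted, assayed without and with efflux pump substrate phenylalanine-arginine β-naphthylamide (PAβN).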

Enterococcus faecalis = test: Antibacterial activity against Enterococcus faecalis ATCC 29212 assessed as inhibition of bacterial growth by CLSI protocol based broth microdilution assay; assay type: functional
Acinetobacter baumannii = test: Antibacterial activity against Acinetobacter baumannii ATCC 17978 assessed as inhibition of bacterial growth by CLSI protocol based broth microdilution assay; assay type: functional
Pseudomonas aeruginosa = test: Antibacterial activity against Pseudomonas aeruginosa ATCC 27853 assessed as inhibition of bacterial growth by CLSI protocol based broth microdilution assay; assay type: functional
Klebsiella pneumoniae = test: Antibacterial activity against Klebsiella pneumoniae ATCC 10031 assessed as inhibition of bacterial growth by CLSI protocol based broth microdilution assay; assay type: functional
Escherichia coli = test: Antibacterial activity against Escherichia coli ATCC 25922 assessed as inhibition of bacterial growth by CLSI protocol based broth microdilution assay; assay type: functional

Structure (SMILES) | IC50 [1] [nM] | IC50 [2] [nM] | IC50 (DNA gyrase [4]) [nM] | IC50 (DNA gyrase [3]) [nM] | MIC (Staphylococcus aureus [5]) [µg/mL] | MIC (Staphylococcus aureus [6]) [µg/mL] | MIC (Enterococcus faecalis) [µg/mL] | MIC (Acinetobacter baumannii) [µg/mL] | MIC (Pseudomonas aeruginosa) [µg/mL] | MIC (Klebsiella pneumoniae) [µg/mL] | MIC (Escherichia coli) [µg/mL]
CCN(C(=O)c1[nH]c(C)c(Cl)c1Cl)c1nc2ccc(C(=O)O)cc2s1 | > 1000 | 230 | 32 | < 10 | 0.125 (≈ 0.314 µM) | 8 (≈ 20.1 µM) | 0.125 (≈ 0.314 µM) | 16 (≈ 40.2 µM) | > 64 | 16 (≈ 40.2 µM) | 32 (≈ 80.3 µM)
Cc1[nH]c(C(=O)Nc2nc3ccc(-c4nnn[nH]4)cc3s2)c(Cl)c1Cl | 660 | 270 | 25 | < 10 | 16 (≈ 40.6 µM) | 16 (≈ 40.6 µM) | 1 (≈ 2.54 µM) | > 64 | > 64 | 16 (≈ 40.6 µM) | > 64
O=C(O)c1cc(O)c2nc(NC(=O)c3cc(Br)c(Br)[nH]3)sc2c1 | 180 | 240 | 170 |  |  |  |  |  |  |  | 
Cc1[nH]c(C(=O)N(c2nc3ccc(C(=O)O)cc3s2)C2CC2)c(Cl)c1Cl | > 1000 | > 1000 | > 1000 |  | 2 (≈ 4.87 µM) | 2 (≈ 4.87 µM) | 0.25 (≈ 0.609 µM) | > 64 | > 64 | 64 (≈ 156 µM) | > 64
O=C(O)c1ccc2nc(NC(=O)c3cc(Br)c(Br)[nH]3)sc2c1 | > 1000 | 300 | > 1000 |  |  |  |  |  |  |  | 
Cc1[nH]c(C(=O)Nc2nc3c(OCc4cccs4)cc(C(=O)O)cc3s2)c(Cl)c1Cl | 300 | 88 | < 10 | < 10 | 0.0625 (≈ 0.13 µM) | 0.5 (≈ 1.04 µM) | 0.0163 (≈ 0.0338 µM) | 1 (≈ 2.07 µM) | 4 (≈ 8.29 µM) | 4 (≈ 8.29 µM) | 8 (≈ 16.6 µM)
O=C(NO)c1ccc2nc(NC(=O)c3cc(Br)c(Br)[nH]3)sc2c1 | > 1000 | > 1000 | > 1000 |  |  |  |  |  |  |  | 
Cc1[nH]c(C(=O)Nc2nc3c(OCc4ccccc4)cc(C(=O)O)cc3s2)c(Cl)c1Cl |  | 68 |  |  | 0.5 (≈ 1.05 µM) | 0.0625 (≈ 0.131 µM) | < 0.0212 | 2 (≈ 4.2 µM) | 2 (≈ 4.2 µM) | 1 (≈ 2.1 µM) | 16 (≈ 33.6 µM)
Cc1[nH]c(C(=O)Nc2nc3c(OCc4cccc(F)c4)cc(C(=O)O)cc3s2)c(Cl)c1Cl |  | < 10 | < 10 |  | 0.0625 (≈ 0.126 µM) | 0.0625 (≈ 0.126 µM) | 0.001 (≈ 0.00202 µM) | 2 (≈ 4.05 µM) | 64 (≈ 129 µM) | > 64 | 
Cc1[nH]c(C(=O)Nc2nc3c(F)cc(C(=O)O)cc3s2)c(Cl)c1Cl | 200 | 240 | 17 | < 10 | 0.5 (≈ 1.29 µM) | 0.0625 (≈ 0.161 µM) | 0.0625 (≈ 0.161 µM) | 8 (≈ 20.6 µM) | 64 (≈ 165 µM) | 4 (≈ 10.3 µM) | 16 (≈ 41.2 µM)
Cc1[nH]c(C(=O)Nc2nc3ccc(C(=O)NO)cc3s2)c(Cl)c1Cl | > 1000 | > 1000 | 720 |  | 64 (≈ 166 µM) | 32 (≈ 83.1 µM) | 0.5 (≈ 1.3 µM) | > 64 | > 64 | > 64 | > 64

More lines, main results first:

IC50 [1] [nM] | IC50 [2] [nM] | IC50 (DNA gyrase [4]) [nM] | Structure (SMILES) | IC50 (DNA gyrase [3]) [nM] | MIC (Staphylococcus aureus [5]) [µg/mL] | MIC (Staphylococcus aureus [6]) [µg/mL] | MIC (Enterococcus faecalis) [µg/mL] | MIC (Acinetobacter baumannii) [µg/mL] | MIC (Pseudomonas aeruginosa) [µg/mL] | MIC (Klebsiella pneumoniae) [µg/mL] | MIC (Escherichia coli) [µg/mL]
170 | 13 | < 10 | Cc1[nH]c(C(=O)Nc2nc3c(OCc4cccc(C(=O)O)c4)cc(C(=O)O)cc3s2)c(Cl)c1Cl | < 10 |  |  |  |  |  |  | 
> 1000 | > 1000 | > 1000 | Cc1[nH]c(C(=O)Nc2nc3c(OCc4ccccc4)cc(C(N)=O)cc3s2)c(Cl)c1Cl |  |  |  |  |  |  |  | 
> 1000 | > 1000 | > 1000 | COc1ccc2nc(NC(=O)c3[nH]c(C)c(Cl)c3Cl)sc2c1 | > 1000 |  |  |  |  |  |  | 
490 | 320 | 59 | Cc1[nH]c(C(=O)Nc2nc3ccc(C(N)=O)cc3s2)c(Cl)c1Cl |  |  |  |  |  |  |  | 
> 1000 | > 1000 | > 1000 | Cc1[nH]c(C(=O)N(c2nc3ccc(C(=O)O)cc3s2)C(C)C)c(Cl)c1Cl |  |  |  |  |  |  |  | 
> 1000 | > 1000 | > 1000 | Cc1[nH]c(C(=O)Nc2nc3cc(C(=O)O)ccc3s2)c(Cl)c1Cl |  |  |  |  |  |  |  | 
